Reference: ChEMBL document CHEMBL1140196, “Synthesis and biological activities of some new fluorinated coumarins and 1-aza coumarins” (Eur J Med Chem, 2008)

Assays:
[1] = tested on: Rattus norvegicus; assay: Antiinflammatory activity in Wistar rat assessed as inhibition of formalin-induced paw oedema volume at 100 mg/kg, po administered 30 mins before formalin challenge after 1 hr relative to control; type: functional
How it was run: (§1)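 Oral dosing at 100 mg/kg as a 2% CMC suspension, 30 min before injecting 3.5% formalin into the paw. Groups of six Wistar rats of either sex. Paw volume read by mercury-displacement plethysmograph at 0 h (right after formalin) and at 1, 2, 3, 4 and 5 h. Percent inhibition versus plain 2% CMC controls; SEM reported.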

[2] = Acute toxicity in ip dosed albino mouse after 24 hrs; type: organism-based; conditions: in vivo
How it was run: (§2)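 Groups of six albino mice (20–25 g), fasted overnight, dosed once orally or intraperitoneally at 100 to 1000 mg kg^-1 body weight. Observed for 24 h for mortality and signs of acute toxicity (altered motor activity, tremors, convulsion, sedation, lacrimation). LD50 cut-off set at the highest dose tested, 1000 mg kg^-1.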

[3] = tested on: Mus musculus; assay: Analgesic activity in albino mouse assessed as inhibition of acetic acid-induced writhing at 10 mg/kg, po; type: functional
How it was run: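 Acetic acid writhing test: 0.6% acetic acid at 0.1 ml/10 g given intraperitoneally to albino mice of both sexes (18–22 g). Compounds given orally at 10 mg/kg as a suspension in 5% carboxymethyl cellulose. Indomethacin 10 mg/kg was the reference under the same conditions.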

[4] = tested on: Rattus norvegicus; assay: Gastrointestinal toxicity in Wistar rat assessed as ulcerogenic effect at 400 mg/kg, po administered twice at 2 hrs interval after 4 hrs; type: organism-based; design: dose 400 mg/kg, route oral; conditions: in vivo
How it was run: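 Male Wistar rats fasted 36 h, then given 400 mg/kg orally twice, 2 h apart. Animals killed 4 h later and the stomach examined for lesions; ulcer index recorded.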

[5] = tested on: Rattus norvegicus; assay: Antiinflammatory activity in Wistar rat assessed as inhibition of formalin-induced paw oedema volume at 100 mg/kg, po administered 30 mins before formalin challenge after 3 hrs relative to control; type: functional; how it was run: as §1
[6] = tested on: Rattus norvegicus; assay: Antiinflammatory activity in Wistar rat assessed as inhibition of formalin-induced paw oedema volume at 100 mg/kg, po administered 30 mins before formalin challenge after 4 hrs relative to control; type: functional; how it was run: as §1
[7] = tested on: Rattus norvegicus; assay: Antiinflammatory activity in Wistar rat assessed as inhibition of formalin-induced paw oedema volume at 100 mg/kg, po administered 30 mins before formalin challenge after 2 hrs relative to control; type: functional; how it was run: as §1
[8] = tested on: Rattus norvegicus; assay: Antiinflammatory activity in Wistar rat assessed as inhibition of formalin-induced paw oedema volume at 100 mg/kg, po administered 30 mins before formalin challenge after 5 hrs relative to control; type: functional; how it was run: as §1
[9] = Acute toxicity in po dosed albino mouse after 24 hrs; type: organism-based; conditions: in vivo; how it was run: as §2
[10] = tested on: Macrophomina phaseolina; assay: Antifungal activity against Rhizoctonia bataticola at 50 ug/mL after 48 hrs by cup-plate method; type: functional
[11] = tested on: Aspergillus niger; assay: Antifungal activity against Aspergillus niger at 25 ug/mL after 48 hrs by cup-plate method; type: functional; conditions: for zone of inhibition at 25 µg/mL: read-out: IZ
[12] = tested on: Macrophomina phaseolina; assay: Antifungal activity against Rhizoctonia bataticola at 25 ug/mL after 48 hrs by cup-plate method; type: functional
[13] = tested on: Aspergillus niger; assay: Antifungal activity against Aspergillus niger at 50 ug/mL after 48 hrs by cup-plate method; type: functional
[14] = tested on: Macrophomina phaseolina; assay: Antifungal activity against Rhizoctonia bataticola at 100 ug/mL after 48 hrs by cup-plate method; type: functional
[15] = tested on: Escherichia coli; assay: Antibacterial activity against Escherichia coli at 100 ug/mL after 48 hrs by cup-plate method; type: functional
[16] = tested on: Aspergillus niger; assay: Antifungal activity against Aspergillus niger at 100 ug/mL after 48 hrs by cup-plate method; type: functional
[17] = tested on: Bacillus; assay: Antibacterial activity against […] at 100 ug/mL after 48 hrs by cup-plate method; type: functional
[18] = tested on: Escherichia coli; assay: Antibacterial activity against Escherichia coli at 25 ug/mL after 48 hrs by cup-plate method; type: functional; conditions: for zone of inhibition at 25 µg/mL: read-out: IZ
[19] = tested on: Bacillus; assay: Antibacterial activity against […] at 25 ug/mL after 48 hrs by cup-plate method; type: functional; conditions: for zone of inhibition at 25 µg/mL: read-out: IZ
[20] = tested on: Bacillus; assay: Antibacterial activity against […] at 50 ug/mL after 48 hrs by cup-plate method; type: functional
[21] = tested on: Escherichia coli; assay: Antibacterial activity against Escherichia coli at 50 ug/mL after 48 hrs by cup-plate method; type: functional
[22] = tested on: Rattus norvegicus; assay: Antiinflammatory activity in Wistar rat assessed as inhibition of formalin-induced paw oedema volume at 10 mg/kg, po administered 30 mins before formalin challenge after 1 hr relative to control; type: functional
How it was run: (§3)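 Reference arm of the formalin paw-oedema test: oral dose of 10 mg/kg, 30 min before 3.5% formalin, in groups of six Wistar rats of either sex. Paw volume read by mercury-displacement plethysmograph at 0 to 5 h. Percent inhibition versus 2% CMC vehicle controls.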

[23] = tested on: Rattus norvegicus; assay: Gastrointestinal toxicity in Wistar rat assessed as ulcerogenic effect at 10 mg/kg, po administered twice at 2 hrs interval after 4 hrs; type: organism-based; design: dose 10 mg/kg, route oral; conditions: in vivo
How it was run: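 Male Wistar rats fasted 36 h, then given indomethacin suspended in 1% CMC orally at 2 × 10 mg/kg, 2 h apart. Animals killed after 4 h and the stomach examined for lesions; ulcer index recorded.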

[24] = tested on: Rattus norvegicus; assay: Antiinflammatory activity in Wistar rat assessed as inhibition of formalin-induced paw oedema volume at 10 mg/kg, po administered 30 mins before formalin challenge after 2 hrs relative to control; type: functional; how it was run: as §3
[25] = tested on: Rattus norvegicus; assay: Antiinflammatory activity in Wistar rat assessed as inhibition of formalin-induced paw oedema volume at 10 mg/kg, po administered 30 mins before formalin challenge after 3 hrs relative to control; type: functional; how it was run: as §3
[26] = tested on: Rattus norvegicus; assay: Antiinflammatory activity in Wistar rat assessed as inhibition of formalin-induced paw oedema volume at 10 mg/kg, po administered 30 mins before formalin challenge after 5 hrs relative to control; type: functional; how it was run: as §3
[27] = tested on: Rattus norvegicus; assay: Antiinflammatory activity in Wistar rat assessed as inhibition of formalin-induced paw oedema volume at 10 mg/kg, po administered 30 mins before formalin challenge after 4 hrs relative to control; type: functional; how it was run: as §3

SMILES	inhibition in vivo at 100 mg/kg [1] [%]	LD50 at 24 h [2] [mg/kg]	inhibition in vivo at 10 mg/kg [3] [%]	UI [4]	inhibition in vivo at 100 mg/kg [5] [%]	inhibition in vivo at 100 mg/kg [6] [%]	inhibition in vivo at 100 mg/kg [7] [%]	inhibition in vivo at 100 mg/kg [8] [%]	LD50 at 24 h [9] [mg/kg]	inhibition at 50 µg/mL [10] [%]	inhibition at 25 µg/mL [11] [%]	inhibition at 25 µg/mL [12] [%]	inhibition at 50 µg/mL [13] [%]	inhibition at 100 µg/mL [14] [%]	inhibition at 100 µg/mL [15] [%]	inhibition at 100 µg/mL [16] [%]	inhibition at 100 µg/mL [17] [%]	inhibition at 25 µg/mL [18] [%]	zone of inhibition at 25 µg/mL [18] [mm]	inhibition at 25 µg/mL [19] [%]	also measured
Cc1cccc2c(CNc3ccc(F)cc3)cc(=O)[nH]c12	23	> 700	67	55.35	6	73	28	85	> 1000												
O=c1cc(CNc2ccc(F)cc2)c2c(ccc3ccccc32)o1	63	> 800	10.5	64.93	53	60	35	77	> 1000												
O=c1cc(CNc2ccc(F)cc2)c2ccc(Cl)cc2[nH]1	4	> 700	28.6	61.42	42	57	4	77	> 1000	62	41	48	52	79	73	80	78	32	68	27	zone of inhibition at 25 µg/mL [11]: 78 mm; zone of inhibition at 25 µg/mL [19]: 58 mm; inhibition at 50 µg/mL [20]: 44%; inhibition at 50 µg/mL [21]: 54%
O=c1cc(CNc2ccc(F)cc2)c2cc(Cl)ccc2[nH]1	9	> 700	7.99	58.57	46	59	12	77	> 1000	56	35	44	47	75	70	77	76	26	60	22	zone of inhibition at 25 µg/mL [11]: 70 mm; zone of inhibition at 25 µg/mL [19]: 52 mm; inhibition at 50 µg/mL [20]: 41%; inhibition at 50 µg/mL [21]: 50%
Cc1ccc2c(CNc3ccc(F)cc3)cc(=O)oc2c1	62	> 800	3.96	64.93	54	67	37	83	> 1000	49	14	26	33	70	73	67	74	27	58	28	zone of inhibition at 25 µg/mL [11]: 40 mm; zone of inhibition at 25 µg/mL [19]: 60 mm; inhibition at 50 µg/mL [20]: 55%; inhibition at 50 µg/mL [21]: 46%
O=c1cc(COc2ccc(F)cc2)c2ccccc2[nH]1	35	> 800	15.8	60.71	52	63	23	77	> 1000												
O=c1cc(COc2ccc(F)cc2)c2cc(Cl)ccc2o1	39	> 700	56.2	66.66	58	71	38	80	> 1000	74	61	65	71	89	94	89	97	51	92	64	inhibition at 50 µg/mL [20]: 71%; inhibition at 50 µg/mL [21]: 60%
O=c1cc(COc2ccc(F)cc2)c2ccc(Cl)cc2[nH]1	24	> 800	61.3	67.5	54	66	24	78	> 1000	72	34	55	47	86	78	79	76	34	72	22	zone of inhibition at 25 µg/mL [11]: 68 mm; zone of inhibition at 25 µg/mL [19]: 52 mm; inhibition at 50 µg/mL [20]: 40%; inhibition at 50 µg/mL [21]: 56%
O=c1cc(COc2ccc(F)cc2)c2ccc3ccccc3c2o1	46	> 800	23.2	61.8	45	66	30	75	> 1000												
COc1ccc2c(c1)c(CC(=O)O)c(C)n2C(=O)c1ccc(Cl)cc1 [INDOMETHACIN]		15	46.2						25												inhibition in vivo at 10 mg/kg [22]: 35%; UI [23]: 185.14; inhibition in vivo at 10 mg/kg [24]: 43%; inhibition in vivo at 10 mg/kg [25]: 75%; inhibition in vivo at 10 mg/kg [26]: 85%; inhibition in vivo at 10 mg/kg [27]: 76%
O=c1cc(COc2ccc(F)cc2)c2cc(Cl)ccc2[nH]1	39	> 800	26.9	71.42	57	71	28	80	> 1000	68	29	50	44	84	81	75	80	45	88	28	zone of inhibition at 25 µg/mL [11]: 62 mm; zone of inhibition at 25 µg/mL [19]: 60 mm; inhibition at 50 µg/mL [20]: 51%; inhibition at 50 µg/mL [21]: 62%
O=c1cc(CNc2ccc(F)cc2)c2ccc3ccccc3c2o1	81	> 700	76.4	64.93	53	71	54	81	> 1000												
